Measured values taken from PMC4015637 (Anticancer research, 2014).
Where two headings read alike, the source gives them in different places.

What was measured:
mice or rats = details: cited from earlier work
male C57/BL6 mice = assay: In vivo toxicity study; details: for calcification in organs / histopathological analysis of the major organs (liver, heart, kidney) / toxicity in vivo (clinical pathology chemistry profile, complete blood count): 60 μg/kg i.p., three weeks
human CYP27A1 = molecular target: T1, human CYP27A1 (Homo sapiens, UniProt Q02318); assay: Metabolism by purified recombinant CYP27A1 in reconstituted system; type: in vitro ADME; details: 50 μM substrate in 0.45% cyclodextrin, 1 μM human CYP27A1, 1 h incubation
T1 sequence (Q02318 34-531): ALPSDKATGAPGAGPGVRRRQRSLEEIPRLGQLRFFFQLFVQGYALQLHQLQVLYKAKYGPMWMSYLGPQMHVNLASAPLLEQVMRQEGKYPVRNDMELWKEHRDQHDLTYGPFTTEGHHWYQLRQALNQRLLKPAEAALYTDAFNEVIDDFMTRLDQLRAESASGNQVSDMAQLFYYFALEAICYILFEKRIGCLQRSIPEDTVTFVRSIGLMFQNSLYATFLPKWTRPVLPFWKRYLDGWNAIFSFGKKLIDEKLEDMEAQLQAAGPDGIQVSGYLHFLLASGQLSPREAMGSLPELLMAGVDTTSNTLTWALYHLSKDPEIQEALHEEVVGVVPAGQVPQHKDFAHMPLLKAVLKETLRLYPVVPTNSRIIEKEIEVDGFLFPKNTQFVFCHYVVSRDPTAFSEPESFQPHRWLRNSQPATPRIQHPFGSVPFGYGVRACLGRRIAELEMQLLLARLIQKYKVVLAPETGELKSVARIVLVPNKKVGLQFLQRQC
Summary of the method: (§1)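 Reconstituted system: adrenodoxin (15 μM), adrenodoxin reductase (4 μM), purified recombinant human CYP11A1 or CYP27A1 (1 μM). Substrate at 50 μM final, solubilised in 0.45% 2-hydroxypropyl-β-cyclodextrin. Incubation 1 h, extended for some analogs to 2 h (CYP11A1) or 3 h (CYP27A1). Products extracted with dichloromethane and resolved by reverse-phase HPLC. Read-outs are % substrate conversion and number of products.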

[1] = In vitro metabolic stability in human liver microsomes; type: in vitro ADME; details: 0.5 μM compound, 1 mg/ml microsomal protein, NADPH, 37°C, n=3, mean±S.D.
Summary of the method: (§2)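 Pooled liver microsomes (1 mg/ml protein) with 0.5 μM test compound, added from acetonitrile stock, in 0.2 M phosphate pH 7.4 with NADPH-regenerating system (1.3 mM NADP+, 3.3 mM glucose-6-phosphate, 0.4 U/ml G6P dehydrogenase), shaken at 37°C. Samples at 5–120 min quenched in acetonitrile with deuterated internal standard, centrifuged, and analysed by LC-MS/MS for % remaining. Half-life reported; n=3, mean±S.D.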

[2] = In vitro metabolic stability in rat liver microsomes; type: in vitro ADME; details: 0.5 μM compound, 1 mg/ml microsomal protein, NADPH, 37°C, n=3, mean±S.D.
Summary of the method: as §2

[3] = In vitro metabolic stability in monkey liver microsomes; type: in vitro ADME; details: 0.5 μM compound, 1 mg/ml microsomal protein, NADPH, 37°C, n=3, mean±S.D.
Summary of the method: as §2

[4] = In vitro metabolic stability in dog liver microsomes; type: in vitro ADME; details: 0.5 μM compound, 1 mg/ml microsomal protein, NADPH, 37°C, n=3, mean±S.D.
Summary of the method: as §2

[5] = type: in vitro ADME, human, rat, mouse, monkey, dog
[6] = In vitro metabolic stability in mouse liver microsomes; type: in vitro ADME; details: 0.5 μM compound, 1 mg/ml microsomal protein, NADPH, 37°C, n=3, mean±S.D.
Summary of the method: as §2

rat CYP24A1 = molecular target: T2, rat CYP24A1 (Rattus norvegicus, UniProt Q09128); assay: Metabolism by purified recombinant CYP24A1 in reconstituted system; type: in vitro ADME; details: phospholipid vesicles, 0.025 mol secosteroid/mol phospholipid, 1 μM rat CYP24A1, 1 h
T2 sequence (Q09128 36-514): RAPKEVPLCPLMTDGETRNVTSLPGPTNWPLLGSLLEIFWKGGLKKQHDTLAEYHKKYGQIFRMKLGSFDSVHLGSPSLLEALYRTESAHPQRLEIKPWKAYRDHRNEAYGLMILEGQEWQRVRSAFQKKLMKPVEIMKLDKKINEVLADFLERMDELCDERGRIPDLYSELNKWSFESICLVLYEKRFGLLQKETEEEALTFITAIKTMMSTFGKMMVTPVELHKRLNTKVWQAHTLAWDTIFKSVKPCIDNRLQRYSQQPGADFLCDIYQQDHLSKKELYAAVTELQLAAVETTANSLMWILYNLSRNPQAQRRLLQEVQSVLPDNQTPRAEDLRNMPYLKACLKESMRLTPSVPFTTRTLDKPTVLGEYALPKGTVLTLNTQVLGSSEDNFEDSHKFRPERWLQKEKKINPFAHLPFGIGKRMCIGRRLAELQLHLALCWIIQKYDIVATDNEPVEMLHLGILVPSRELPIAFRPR
Summary of the method: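 Reconstituted system: purified recombinant rat CYP24A1 (1 μM), adrenodoxin (15 μM) and adrenodoxin reductase (4 μM). Test compound incorporated into phospholipid vesicles at 0.025 mol secosteroid/mol phospholipid. Incubated 1 h. Products extracted with dichloromethane and resolved by reverse-phase HPLC. Result expressed as percentage conversion of substrate to products and number of products.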

human CYP11A1 = molecular target: T3, human CYP11A1 (Homo sapiens, UniProt P05108); assay: Metabolism by purified recombinant CYP11A1 in reconstituted system; type: in vitro ADME; details: 50 μM substrate in 0.45% cyclodextrin, 1 μM human CYP11A1, 1 h incubation
T3 sequence (P05108 40-521): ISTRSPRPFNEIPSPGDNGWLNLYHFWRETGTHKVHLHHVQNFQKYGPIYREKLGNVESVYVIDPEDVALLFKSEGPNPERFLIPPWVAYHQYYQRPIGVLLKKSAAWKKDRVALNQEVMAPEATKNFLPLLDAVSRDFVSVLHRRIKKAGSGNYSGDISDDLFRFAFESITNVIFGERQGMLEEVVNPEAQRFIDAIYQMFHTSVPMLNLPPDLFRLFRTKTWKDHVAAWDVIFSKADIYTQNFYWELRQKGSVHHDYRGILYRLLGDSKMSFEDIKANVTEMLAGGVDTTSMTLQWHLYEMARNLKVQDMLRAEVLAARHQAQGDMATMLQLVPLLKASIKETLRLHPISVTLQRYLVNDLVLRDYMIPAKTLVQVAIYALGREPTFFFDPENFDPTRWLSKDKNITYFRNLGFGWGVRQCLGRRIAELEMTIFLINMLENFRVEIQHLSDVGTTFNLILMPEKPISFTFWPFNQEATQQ
Summary of the method: as §1

rats = details: 3 μg/kg for seven consecutive days; cited from earlier work
mice = details: up to 30 μg/kg for three weeks; cited from earlier work
[7] = 60 μg/kg i.p. once daily for three weeks

C=C1/C(=C\C=C2/CCC[C@]3(C)[C@@H]([C@H](C)CCCC(C)(C)O)CC[C@@H]23)C[C@@H](O)C[C@@H]1O [1,25(OH)2D3, 1,25-dihydroxy vitamin D3, reference compound]
dose reported to generate hypercalcemia (mice or rats; mice (ref 37) or rats (ref 20)): ≥ 1 µg/kg
body weight (male C57/BL6 mice; 2 μg/kg i.p. once daily for three weeks): 21 ± 1 g
serum calcium (male C57/BL6 mice; 2 μg/kg i.p. once daily for three weeks, positive control): 14.6 ± 0.48 mg/dL

C=C1CC[C@H](O)C/C1=C/C=C1\CCC[C@@]2(C)C1CC[C@@H]2[C@@](C)(O)CCCC(C)C (stereo partly drawn) [20R(OH)D3, 20R-hydroxyvitamin D3]
CYP27A1 % conversion of substrate to products (human CYP27A1): 90%
CYP27A1 No. of different products (at least 2% of total secosteroids) (human CYP27A1): 3
half-life in liver microsomes, Human [1]: 34 ± 2 min
half-life in liver microsomes, Rat [2]: 19 ± 3 min
half-life in liver microsomes, Monkey [3]: 15 ± 1 min
body weight (male C57/BL6 mice; [7]): 25 ± 1 g
serum calcium (male C57/BL6 mice; [7]): 8.6 ± 0.77 mg/dL
calcification in organs (male C57/BL6 mice): Calcification was not present
histopathological analysis of the major organs (liver, heart, kidney) (male C57/BL6 mice): unremarkable histology
toxicity in vivo (clinical pathology chemistry profile, complete blood count) (male C57/BL6 mice): did not show toxicity
half-life in liver microsomes, Dog [4]: 21 ± 2 min
half-life in liver microsomes, average of five different species [5]: 30 min
half-life in liver microsomes, Mouse [6]: 25 ± 1 min
CYP24A1 No. of different products (at least 2% of total secosteroids) (rat CYP24A1): 4

C=C1CC[C@H](O)C/C1=C/C=C1\CCC[C@@]2(C)[C@H]1CC[C@@H]2[C@@](C)(O)CCCC(C)C [20S(OH)D3, 20S-hydroxyvitamin D3]
CYP27A1 No. of different products (at least 2% of total secosteroids) (human CYP27A1): 3
half-life in liver microsomes, Human [1]: 60 ± 4 min
CYP11A1 % conversion of substrate to products (human CYP11A1): 21%
CYP11A1 No. of different products (at least 2% of total secosteroids) (human CYP11A1): 3
half-life in liver microsomes, Rat [2]: 43 ± 1 min
half-life in liver microsomes, Monkey [3]: 37 ± 1 min
effect on systemic calcium levels (rats): no effect on systemic calcium levels
effect on systemic calcium levels (mice): no effect on systemic calcium levels
body weight (male C57/BL6 mice; [7]): 25 ± 1 g
serum calcium (male C57/BL6 mice; [7]): 8.8 ± 0.66 mg/dL
calcification in organs (male C57/BL6 mice): Calcification was not present
histopathological analysis of the major organs (liver, heart, kidney) (male C57/BL6 mice): six out of the seven mice treated with 20S(OH)D3 show unremarkable histology
toxicity in vivo (clinical pathology chemistry profile, complete blood count) (male C57/BL6 mice): did not show toxicity
highest possible dose that does not cause noticeable cytotoxic effects (male C57/BL6 mice; i.p. once daily for three weeks, stated as probable): 60 µg/kg
half-life in liver microsomes, Dog [4]: 47 ± 1 min
half-life in liver microsomes, average of five different species [5]: 50 min
half-life in liver microsomes, Mouse [6]: 42 ± 2 min
CYP24A1 No. of different products (at least 2% of total secosteroids) (rat CYP24A1): 3

C=C1CC[C@H](O)C/C1=C/C=C1\CCC[C@]2(C)[C@@H]([C@H](C)CCCC(C)(C)O)CC[C@@H]12 [25(OH)D3, 25-hydroxyD3]
dose reported to generate hypercalcemia (mice or rats; in vivo): ≥ 1 µg/kg
